Assay results reported in ChEMBL document CHEMBL3392971, “Design and synthesis of protein kinase C epsilon selective diacylglycerol lactones (DAG-lactones)” (Eur J Med Chem, 2015).

Legend:
[1] = target: T1, Protein kinase C epsilon type (Homo sapiens, UniProt Q02156); experiment: Displacement of [20-3H] phorbol 12, 13-dibutylate from recombinant PKCepsilon (unknown origin) in presence of nuclear membrane mimetic lipid mixture; assay type: cell membranes
T1 sequence (Q02156 whole entry): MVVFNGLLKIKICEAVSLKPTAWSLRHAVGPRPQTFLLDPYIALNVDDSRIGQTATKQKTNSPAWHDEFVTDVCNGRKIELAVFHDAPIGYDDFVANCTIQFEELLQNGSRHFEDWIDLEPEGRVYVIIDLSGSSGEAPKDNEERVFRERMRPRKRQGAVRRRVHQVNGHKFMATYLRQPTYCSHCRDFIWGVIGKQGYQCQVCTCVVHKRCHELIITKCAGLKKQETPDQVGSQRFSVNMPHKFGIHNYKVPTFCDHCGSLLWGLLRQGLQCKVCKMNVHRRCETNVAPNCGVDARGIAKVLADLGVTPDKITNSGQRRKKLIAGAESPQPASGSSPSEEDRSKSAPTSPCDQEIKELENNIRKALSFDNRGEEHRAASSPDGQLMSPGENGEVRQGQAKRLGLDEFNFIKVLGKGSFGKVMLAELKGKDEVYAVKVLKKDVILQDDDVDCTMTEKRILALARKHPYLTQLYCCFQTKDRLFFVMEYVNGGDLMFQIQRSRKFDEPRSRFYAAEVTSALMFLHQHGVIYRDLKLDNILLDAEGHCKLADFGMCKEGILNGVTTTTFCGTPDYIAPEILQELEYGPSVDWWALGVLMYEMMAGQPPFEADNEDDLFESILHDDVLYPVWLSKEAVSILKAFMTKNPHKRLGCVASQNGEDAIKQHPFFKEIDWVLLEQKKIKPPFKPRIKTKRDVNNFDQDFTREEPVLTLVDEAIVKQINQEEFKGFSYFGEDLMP

[2] = target: T2, Protein kinase C alpha type (Homo sapiens, UniProt P17252); experiment: Displacement of [20-3H] phorbol 12, 13-dibutylate from recombinant PKCalpha (unknown origin) in presence of nuclear membrane mimetic lipid mixture; assay type: cell membranes
[3] = target: T1, Protein kinase C epsilon type; experiment: Displacement of [20-3H] phorbol 12, 13-dibutylate from recombinant PKCepsilon (unknown origin) in presence of 100 ug/ml 100% phosphatidylserine
Homo sapiens [4] = organism: Homo sapiens; experiment: Selectivity index, ratio of Ki for recombinant PKCalpha (unknown origin) in presence of nuclear membrane mimetic lipid mixture to Ki for recombinant PKCepsilon (unknown origin) in presence of nuclear membrane mimetic lipid mixture; assay type: cell membranes
In short: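 Ki values for recombinant PKC-alpha and PKC-epsilon were each measured by competition with [20-3H]PDBu in the nuclear-membrane-mimetic lipid mix (POPC/POPE/POPS/POPI/cholesterol 61:21:4:7:6). The ratio is PKC-alpha Ki divided by PKC-epsilon Ki.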

Homo sapiens [5] = organism: Homo sapiens; experiment: Selectivity index, ratio of Ki for recombinant PKCalpha (unknown origin) in presence of 100 ug/ml 100% phosphatidylserine to Ki for recombinant PKCepsilon (unknown origin) in presence of 100 ug/ml 100% phosphatidylserine
[6] = target: T2, Protein kinase C alpha type; experiment: Displacement of [20-3H] phorbol 12, 13-dibutylate from recombinant PKCalpha (unknown origin) in presence of 100 ug/ml 100% phosphatidylserine
[7] = Lipophilicity, log P of the compound; assay type: physicochemical; settings: octanol/water

Row | SMILES | Ki [1] | Ki [2] | Ki [3] | Ratio Ki (Homo sapiens [4]) | Ratio Ki (Homo sapiens [5]) | Ki [6] | logP [7] | logP ([7]; read-out: logP)
1 | CCCCCC1CC1CC1CC1CCCCCCC/C=C1\CC(CO)(COC(=O)C(C)(C)C)OC1=O (configuration not stated) | 41 nM | 110 nM | 8.3 nM | 2.7 | 3.2 | 26.7 nM | 9.15 | 
2 | CC(C)C/C=C1\CC(CO)(COC(=O)CC(CC(C)C)CC(C)C)OC1=O (configuration not stated) | 3 nM | 15.4 nM | 1.21 nM | 5.1 | 2.3 | 2.78 nM |  | 5.06
3 | CCCCCCCCCCCCCCCCCC(=O)OCC1(CO)C/C(=C/CC(C)C)C(=O)O1 (configuration not stated) | 34 nM | 106 nM | 19.3 nM | 3.1 | 2.3 | 43.9 nM |  | 8.72
4 | CCCCC/C=C\C/C=C\CCCCCCC/C=C1/CC(CO)(COC(=O)C(C)(C)C)OC1=O (configuration not stated) | 9.6 nM | 31.1 nM | 5.06 nM | 3.2 | 1.4 | 7.2 nM |  | 8.25
5 | CC(C)CC(C/C=C1\CC(CO)(COC(=O)C(C)(C)C)OC1=O)CC(C)C (configuration not stated) | 1.43 nM | 46 nM | 1.03 nM | 32.2 | 8.1 | 8.3 nM |  | 
6 | CCCCCC1CC1CC1CC1CCCCCCCC(=O)OCC1(CO)C/C(=C\CC(C)C)C(=O)O1 (configuration not stated) | 19.8 nM | 60 nM | 5.5 nM | 3 | 1.9 | 10.2 nM | 9.19 | 
7 | CCCCCC1OC1CC1OC1CCCCCCCC(=O)OCC1(CO)C/C(=C/CC(C)C)C(=O)O1 (configuration not stated) | 63 nM | 103 nM | 16.3 nM | 1.6 | 1 | 16.5 nM |  | 5.69
8 | CCCCCC1CC1CC1CC1CCCCCCC/C=C1/CC(CO)(COC(=O)C(C)(C)C)OC1=O (configuration not stated) | 58.8 nM | 73 nM | 15.2 nM | 1.2 | 2.2 | 33.1 nM | 9.15 | 
9 | CC(C)C/C=C1/CC(CO)(COC(=O)CC(CC(C)C)CC(C)C)OC1=O (configuration not stated) | 15.6 nM | 57 nM | 2.37 nM | 3.6 | 2 | 4.74 nM |  | 5.06
10 | CCCCCCCCC#CCCCCCCCC(=O)OCC1(CO)C/C(=C/CC(C)C)C(=O)O1 (configuration not stated) | 34.6 nM | 38.7 nM | 7.12 nM | 1.1 | 1.8 | 12.6 nM |  | 8.01
11 | CCCCCCC#CC#CCCCCCCCC(=O)OCC1(CO)C/C(=C/CC(C)C)C(=O)O1 (configuration not stated) | 40.3 nM | 44.8 nM | 13.4 nM | 1.1 | 0.7 | 9.8 nM |  | 7.82
12 | CCCCCCCCCCCCCCCCCC(=O)OCC1(CO)C/C(=C\CC(C)C)C(=O)O1 (configuration not stated) | 47 nM | 99 nM | 11.4 nM | 2.1 | 2.7 | 30.8 nM |  | 8.72
13 | CCCCCC1OC1CC1OC1CCCCCCCC(=O)OCC1(CO)C/C(=C\CC(C)C)C(=O)O1 (configuration not stated) | 16.9 nM | 116 nM | 7.46 nM | 6.9 | 1.8 | 13.2 nM |  | 5.69
14 | CCCCCC=CCC=CCCCCCCCC(=O)OCC1(CO)C/C(=C\CC(C)C)C(=O)O1 (configuration not stated) | 13.1 nM | 24.7 nM | 2.14 nM | 1.9 | 2 | 4.33 nM |  | 8.29
15 | CCCCCC=CCC=CCCCCCCCC(=O)OCC1(CO)C/C(=C/CC(C)C)C(=O)O1 (configuration not stated) | 19.5 nM | 26.2 nM | 12.2 nM | 1.3 | 0.6 | 7.05 nM |  | 8.29
16 | CCCCCC1CC1CC1CC1CCCCCCCC(=O)OCC1(CO)C/C(=C/CC(C)C)C(=O)O1 (configuration not stated) | 30.7 nM | 44 nM | 9.8 nM | 1.4 | 1.6 | 15.4 nM | 9.19 | 
17 | CCCCC/C=C\C/C=C\CCCCCCC/C=C1\CC(CO)(COC(=O)C(C)(C)C)OC1=O (configuration not stated) | 5.2 nM | 25.7 nM | 4.1 nM | 4.9 | 2 | 8.26 nM |  | 8.25
18 | CCCCCCCCC#CCCCCCCCC(=O)OCC1(CO)C/C(=C\CC(C)C)C(=O)O1 (configuration not stated) | 9.1 nM | 43.8 nM | 4.79 nM | 4.8 | 1.8 | 8.7 nM |  | 8.01
19 | CCCCCCC#CC#CCCCCCCCC(=O)OCC1(CO)C/C(=C\CC(C)C)C(=O)O1 (configuration not stated) | 12.8 nM | 60.8 nM | 5.24 nM | 4.8 | 1.6 | 8.31 nM |  | 7.82
